tested on: not listed separately; assay: Antiviral activity against Cowpox virus Brighton infected in HFF cells incubated for 3 days by plaque reduction assay; assay type: functional, cell-based, Cowpox virus (Brighton Red); settings: hff

| Structure (SMILES) | IC50 |
| --- | --- |
| CC(C)CNC(=O)[C@@H](N)Cc1ccc(OP2(=O)CO[C@@H](Cn3cnc4c(N)ncnc43)CO2)cc1 (mixture of isomers; form 3) | 2500 nM |

tested on: Human betaherpesvirus 5; assay: Antiviral activity against HCMV Towne infected in HFF cells incubated for 10 days by plaque reduction assay; assay type: functional, organism-based; settings: Human betaherpesvirus 5, Towne, HFF, 240 h
Summary of the method: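 Towne strain (plaque-purified P0) on HFF cells, about 100 plaques per well. Drug overlay (100 µM down to 0.03 µM), about 10 days incubation, crystal violet staining, microscopic plaques counted. IC50 from regression of % plaque reduction versus no-drug wells. Duplicate; ganciclovir as positive control.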

| Structure (SMILES) | IC50 |
| --- | --- |
| Nc1nc2c(ncn2COC(CO)CO)c(=O)[nH]1 [GANCICLOVIR] | 140 nM |

same assay, conditions: hff

| Structure (SMILES) | IC50 |
| --- | --- |
| CC(C)CNC(=O)[C@@H](N)Cc1ccc(OP2(=O)CO[C@@H](Cn3cnc4c(N)ncnc43)CO2)cc1 (mixture of isomers; form 3) | 550 nM |

tested on: not listed separately; assay: Half life in phosphate buffer at pH 6.5 at 37 degC by LC/MS analysis; assay type: physicochemical; settings: not given

| Structure (SMILES) | half-life |
| --- | --- |
| COC(=O)[C@@H](N)Cc1ccc(O[P@]2(=O)CO[C@@H](Cn3cnc4c(N)ncnc43)CO2)cc1 | 0.917 h |
| COC(=O)[C@@H](N)Cc1ccc(O[P@@]2(=O)CO[C@@H](Cn3cnc4c(N)ncnc43)CO2)cc1 | 5.5 h |
| CC(C)CNC(=O)[C@@H](N)Cc1ccc(O[P@]2(=O)CO[C@@H](Cn3cnc4c(N)ncnc43)CO2)cc1 | 2.03 h |
| COC(=O)[C@@H](N)Cc1ccc(O[P@]2(=O)CO[C@@H](Cn3ccc(N)nc3=O)CO2)cc1 | 0.933 h |
| CC(C)(C)NC(=O)[C@H](N)Cc1ccc(O[P@@]2(=O)CO[C@@H](Cn3ccc(N)nc3=O)CO2)cc1 | 28.9 h |
| CC(C)OC(=O)[C@@H](N)Cc1ccc(O[P@@]2(=O)CO[C@@H](Cn3ccc(N)nc3=O)CO2)cc1 | 12.8 h |
| COC(=O)[C@H](Cc1ccc(O[P@@]2(=O)CO[C@@H](Cn3cnc4c(N)ncnc43)CO2)cc1)NC(=O)[C@@H](N)C(C)C | 5.77 h |
| CC(C)CNC(=O)[C@@H](N)Cc1ccc(O[P@@]2(=O)CO[C@@H](Cn3cnc4c(N)ncnc43)CO2)cc1 | 12.8 h |
| CC(C)(C)NC(=O)[C@H](N)Cc1ccc(O[P@]2(=O)CO[C@@H](Cn3ccc(N)nc3=O)CO2)cc1 | 3.5 h |
| COC(=O)[C@H](N)Cc1ccc(O[P@@]2(=O)CO[C@@H](Cn3ccc(N)nc3=O)CO2)cc1 | 6.42 h |
| CC(C)OC(=O)[C@@H](N)Cc1ccc(O[P@]2(=O)CO[C@@H](Cn3ccc(N)nc3=O)CO2)cc1 | 2.02 h |
| COC(=O)[C@H](Cc1ccc(O[P@]2(=O)CO[C@@H](Cn3cnc4c(N)ncnc43)CO2)cc1)NC(=O)[C@@H](N)C(C)C | 1.58 h |
| COC(=O)[C@H](N)Cc1ccc(O[P@]2(=O)CO[C@@H](Cn3ccc(N)nc3=O)CO2)cc1 | 1.52 h |
| COC(=O)[C@@H](N)Cc1ccc(O[P@@]2(=O)CO[C@@H](Cn3ccc(N)nc3=O)CO2)cc1 | 4.27 h |

tested on: Vaccinia virus; assay: Antiviral activity against Vaccinia virus Copenhagen infected in HFF cells incubated for 3 days by plaque reduction assay; assay type: functional, organism-based, Orthopoxvirus vaccinia; settings: hff

| Structure (SMILES) | IC50 |
| --- | --- |
| CC(C)CNC(=O)[C@@H](N)Cc1ccc(OP2(=O)CO[C@@H](Cn3cnc4c(N)ncnc43)CO2)cc1 (mixture of isomers; form 3) | 1000 nM |

tested on: HFF; assay: Cytotoxicity against HFF cells after 48 hrs by visual cytotoxicity observation assay; assay type: cell-based, Homo sapiens; settings: Homo sapiens, HFF, 48 h

| Structure (SMILES) | IC50 |
| --- | --- |
| Nc1nc2c(ncn2COC(CO)CO)c(=O)[nH]1 [GANCICLOVIR] | > 100000 nM |

tested on: not listed separately; assay: Half life in Sprague-Dawley rat intestinal homogenate at pH 6.5 by LC/MS analysis; assay type: ADME, tissue-based, Intestine; settings: not given
Summary of the method: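 Compound stock (1 mg/ml, 400 µL) mixed with 260 µL buffer and 140 µL homogenate, 37 °C. Samples taken over time, quenched with methanol, centrifuged, supernatant analysed by LC-MS (C18, acetonitrile gradient in ammonium acetate pH 5.5). Run separately for each phosphorus diastereomer.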

| Structure (SMILES) | half-life |
| --- | --- |
| COC(=O)[C@@H](N)Cc1ccc(O[P@]2(=O)CO[C@@H](Cn3cnc4c(N)ncnc43)CO2)cc1 | < 0.5 h |
| COC(=O)[C@@H](N)Cc1ccc(O[P@@]2(=O)CO[C@@H](Cn3cnc4c(N)ncnc43)CO2)cc1 | < 0.5 h |
| CC(C)CNC(=O)[C@@H](N)Cc1ccc(O[P@]2(=O)CO[C@@H](Cn3cnc4c(N)ncnc43)CO2)cc1 | 1.9 h |
| COC(=O)[C@@H](N)Cc1ccc(O[P@]2(=O)CO[C@@H](Cn3ccc(N)nc3=O)CO2)cc1 | < 0.5 h |
| CC(C)(C)NC(=O)[C@H](N)Cc1ccc(O[P@@]2(=O)CO[C@@H](Cn3ccc(N)nc3=O)CO2)cc1 | 28.9 h |
| CC(C)OC(=O)[C@@H](N)Cc1ccc(O[P@@]2(=O)CO[C@@H](Cn3ccc(N)nc3=O)CO2)cc1 | < 0.5 h |
| COC(=O)[C@H](Cc1ccc(O[P@@]2(=O)CO[C@@H](Cn3cnc4c(N)ncnc43)CO2)cc1)NC(=O)[C@@H](N)C(C)C | < 0.5 h |
| CC(C)CNC(=O)[C@@H](N)Cc1ccc(O[P@@]2(=O)CO[C@@H](Cn3cnc4c(N)ncnc43)CO2)cc1 | 12.8 h |
| CC(C)(C)NC(=O)[C@H](N)Cc1ccc(O[P@]2(=O)CO[C@@H](Cn3ccc(N)nc3=O)CO2)cc1 | 3.85 h |
| COC(=O)[C@H](N)Cc1ccc(O[P@@]2(=O)CO[C@@H](Cn3ccc(N)nc3=O)CO2)cc1 | 3.5 h |
| CC(C)OC(=O)[C@@H](N)Cc1ccc(O[P@]2(=O)CO[C@@H](Cn3ccc(N)nc3=O)CO2)cc1 | < 0.5 h |
| COC(=O)[C@H](Cc1ccc(O[P@]2(=O)CO[C@@H](Cn3cnc4c(N)ncnc43)CO2)cc1)NC(=O)[C@@H](N)C(C)C | < 0.5 h |
| COC(=O)[C@H](N)Cc1ccc(O[P@]2(=O)CO[C@@H](Cn3ccc(N)nc3=O)CO2)cc1 | 1.2 h |
| COC(=O)[C@@H](N)Cc1ccc(O[P@@]2(=O)CO[C@@H](Cn3ccc(N)nc3=O)CO2)cc1 | < 0.5 h |

tested on: KB; assay: Cytotoxicity against human KB cells after 48 hrs by crystal violet staining based spectrophotometric analysis; assay type: cell-based; settings: not given
Summary of the method: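 KB cells at 5000 per well, left overnight at 37 °C. Compound added at eight concentrations in triplicate, 48 h at 37 °C in CO2 (two population doublings). Cells ethanol-fixed and crystal violet stained; dye eluted with acidified ethanol, read at 570 nm. IC50 by regression of % inhibition against log concentration.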

| Structure (SMILES) | IC50 |
| --- | --- |
| C/C(=N\NC(N)=S)c1ccccn1 | 3000 nM |

tested on: not listed separately; assay: Half life in phosphate buffer at pH 7.4 at 37 degC assessed as half life by LC/MS analysis; assay type: physicochemical; settings: not given

| Structure (SMILES) | half-life |
| --- | --- |
| CC(C)CNC(=O)[C@@H](N)Cc1ccc(O[P@]2(=O)CO[C@@H](Cn3cnc4c(N)ncnc43)CO2)cc1 | 0.433 h |
| COC(=O)[C@@H](N)Cc1ccc(O[P@]2(=O)CO[C@@H](Cn3ccc(N)nc3=O)CO2)cc1 | 0.317 h |
| CC(C)(C)NC(=O)[C@H](N)Cc1ccc(O[P@@]2(=O)CO[C@@H](Cn3ccc(N)nc3=O)CO2)cc1 | 10.5 h |
| CC(C)OC(=O)[C@@H](N)Cc1ccc(O[P@@]2(=O)CO[C@@H](Cn3ccc(N)nc3=O)CO2)cc1 | 3.98 h |
| COC(=O)[C@H](Cc1ccc(O[P@@]2(=O)CO[C@@H](Cn3cnc4c(N)ncnc43)CO2)cc1)NC(=O)[C@@H](N)C(C)C | 1.1 h |
| CC(C)CNC(=O)[C@@H](N)Cc1ccc(O[P@@]2(=O)CO[C@@H](Cn3cnc4c(N)ncnc43)CO2)cc1 | 3.85 h |
| CC(C)(C)NC(=O)[C@H](N)Cc1ccc(O[P@]2(=O)CO[C@@H](Cn3ccc(N)nc3=O)CO2)cc1 | 1 h |
| COC(=O)[C@H](N)Cc1ccc(O[P@@]2(=O)CO[C@@H](Cn3ccc(N)nc3=O)CO2)cc1 | 2.1 h |
| CC(C)OC(=O)[C@@H](N)Cc1ccc(O[P@]2(=O)CO[C@@H](Cn3ccc(N)nc3=O)CO2)cc1 | 0.367 h |
| COC(=O)[C@H](Cc1ccc(O[P@]2(=O)CO[C@@H](Cn3cnc4c(N)ncnc43)CO2)cc1)NC(=O)[C@@H](N)C(C)C | 0.25 h |
| COC(=O)[C@H](N)Cc1ccc(O[P@]2(=O)CO[C@@H](Cn3ccc(N)nc3=O)CO2)cc1 | 0.35 h |
| COC(=O)[C@@H](N)Cc1ccc(O[P@@]2(=O)CO[C@@H](Cn3ccc(N)nc3=O)CO2)cc1 | 2.02 h |

From ChEMBL document CHEMBL1926544, “Tyrosine-based 1-(S)-[3-hydroxy-2-(phosphonomethoxy)propyl]cytosine and -adenine ((S)-HPMPC and (S)-HPMPA) prodrugs: synthesis, stability, antiviral activity, and in vivo transport studies” (J Med Chem, 2011)
